Assay outcomes as filed in PubChem BioAssay.
PRMT1 FP inh: PRMT1 (human) inhibition, primary screen; Q99873; recombinant PRMT1, activity-based probe fluorescence polarization; inhibition, % at 2.79 µM; 370,000 tested, 1.3% active;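 active means inhibition above about 21% made by adding two undisclosed values, limit read from the data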
HTRA1 inh: blocks human HTRA1 serine peptidase | Q92743 | 340,000 tested, 0.5% active | inhibition, % at 5.96 µM | AID 504803 | recombinant HTRA1, FP-rhodamine activity-based probe, fluorescence polarization; in the data active means inhibition above about 36%;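 further: 0% = enzyme with DMSO and 100% = wells lacking enzyme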
Target sequence (Q92743 whole entry, looked up): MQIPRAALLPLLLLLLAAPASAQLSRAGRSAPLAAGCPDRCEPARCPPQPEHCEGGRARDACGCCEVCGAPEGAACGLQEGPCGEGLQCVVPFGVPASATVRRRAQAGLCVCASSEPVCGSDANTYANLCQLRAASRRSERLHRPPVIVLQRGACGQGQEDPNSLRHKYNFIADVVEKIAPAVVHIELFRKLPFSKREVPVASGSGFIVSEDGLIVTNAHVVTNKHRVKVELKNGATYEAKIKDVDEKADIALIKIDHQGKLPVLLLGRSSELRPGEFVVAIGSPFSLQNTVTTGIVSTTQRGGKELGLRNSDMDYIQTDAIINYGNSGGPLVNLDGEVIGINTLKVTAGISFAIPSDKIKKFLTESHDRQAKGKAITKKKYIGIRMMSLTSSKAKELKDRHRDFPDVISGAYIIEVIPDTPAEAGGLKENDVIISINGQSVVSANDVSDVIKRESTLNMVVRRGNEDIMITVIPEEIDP
ABHD4 inh: inhibitors of mouse ABHD4 | purified mABHD4, FP-Rh probe fluorescence polarization | inhibition, % at 8.92 µM | 370,000 tested, 0.54% active;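 active means inhibition exceeding the mean over every tested compound plus 3 SD, cut at about 30% in these data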;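 further: 0% = plate median of compound wells and 100% = S159A mutant with DMSO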
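Assay system: Wild-type mouse ABHD4 protein | Medium: HEPES pH 7.0 buffer, 150 mM NaCl, 0.01% Pluronic F-127 | Incubation: Enzyme–compound pre-incubation 45 min, then probe 60 min, both 25 °C | Technique: Fluorescence polarization with parallel and perpendicular emission, 525/598 nm | Evaluation: % inhibition of FP-Rh probe binding versus controls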
TCR-CD3 inh: human TCR-CD3 binding inhibition | inhibition, % at 9.4 µM | 360,000 tested, 0.37% active | AID 651800 | TAMRA-labeled TCR probe fluorescence, biochemical; in the data active means inhibition above about 19%;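 further: recombinant mutant TCR 2C K166C tagged with TAMRA read by polarization; 0% = receptor in buffer alone and 100% = receptor with positive control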
SIAE primary: blocks human sialic acid acetylesterase. SIAE FP-Rh probe binding, fluorescence polarization. inhibition, % at 9.66 µM. 370,000 tested, 0.69% active;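 active means inhibition above a cutoff: mean of compounds within the control limits plus 3 SD of those, cut at about 17% in these data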;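 further: 0% = plate median of compound wells and 100% = probe without SIAE protein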
rCAG RNA binder: binds r(CAG) RNA repeats | 370,000 tested, 1.3% active | inhibition, % at 3 µM | r(CAG) RNA repeat, TO-PRO-1 dye displacement fluorescence | AID 651821;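 active means inhibition above the plate cutoff, the mean of all test compounds on that plate plus 3 SD, cut at about 35% in these data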;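 further: 0% = DMSO alone and 100% = 100 µM mitoxantrone as full dye displacement; higher means more dye released from RNA so lower well fluorescence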
PRMT1 inh conf: PRMT1 (human) inhibition, FP confirmation; inhibition, % at 2.79 µM; recombinant His-PRMT1, activity-based probe fluorescence polarization; 3,300 tested, 42% active; shares compounds with PRMT1 FP inh;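 active means mean inhibition across replicates above the hit cutoff derived for the earlier primary screen, cut at about 22% in these data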
Active calls of the source: *; · = no result given. Shown are actives, neighbours in structure and some others; about 3.5% of the full set was active somewhere.

SMILES	PRMT1 FP inh	HTRA1 inh	ABHD4 inh	TCR-CD3 inh	SIAE primary	rCAG RNA binder	PRMT1 inh conf
CC(C)N1CC=C2C(C#N)=C(N)C(C#N)(C#N)C(c3ccccc3)C2C1 (stereo unspecified)	36.8*	-0.6	9.3	9.2	7.7	-31.4	33.0*
Cc1ccc(N2C(=O)CC(Sc3ccccc3C(=O)O)C2=O)cc1 (stereo unspecified)	85.6*	1.2	-0.8	-8.2	6.8	0.7	24.0*
CCC(C)(C)C1CCC(=NNc2nc3ccccc3[nH]2)CC1 (stereo unspecified)	0.8	27.2	20.2	-5.0	11.5	-0.6	·
O=C(CCCC1=NS(=O)(=O)c2ccccc2N1)N1CCN(c2ccccc2Cl)CC1	-3.3	·	1.2	·	-1.7	2.1	·
O=C(NC1CCCCC1)C(c1ccc(C(F)(F)F)cc1)n1c(=O)c(-c2ccco2)nc2ccccc21 (stereo unspecified)	29.1*	·	-12.3	-0.5	-12.9	20.3	14.7
Cc1ccc(NC(=O)c2cc(-c3ccc(C)o3)nc3ccccc23)cc1	49.0*	-25.0	-7.6	-6.6	-5.7	19.3	25.1*
Cc1[nH][nH]c(=O)c1C(c1ccc(-c2ccc(C(=O)O)cc2)o1)c1c(C)[nH][nH]c1=O	17.5	4.7	3.0	-0.1	12.0	2.6	·
CCCCc1c(O)nc(SCC(=O)c2ccccc2)n(-c2ccccc2OC)c1=O	40.2*	6.6	4.2	-6.5	4.7	9.8	14.2
Cc1cccc(NC(=O)C(NS(=O)(=O)c2ccc3c(c2)CCC(=O)N3)c2ccccc2)n1 (stereo unspecified)	47.1*	-12.9	6.3	-1.2	5.5	1.5	48.0*
c1ccc(-c2nnc3n2N=C(c2ccc4ccccc4c2)CS3)cc1	-6.5	·	-1.0	·	8.6	6.3	·
C=CCN1C(=O)[C@H](CC(=O)NCc2ccccc2)[C@@]2(C(=O)OCC)CCCC=C12	-1.0	·	0.1	·	-4.4	0.8	·
CN1CC=C2C(C#N)=C(N)C(C#N)(C#N)C(Cc3ccccc3)C2C1 (stereo unspecified)	45.5*	14.7	9.0	-1.3	6.7	-19.5	11.2
COc1ccc(S[C@]2(C(=O)N(C)C)CC(=O)N(C(=O)/C=C/c3ccccc3)[C@@H]2c2ccc(OC)cc2)cc1	7.5	·	0.4	·	-4.0	9.5	·
CCOC(=O)C1=C(C)N=c2s/c(=C/c3cccc([N+](=O)[O-])c3O)c(=O)n2C1c1cc(OC)c(OC)c(OC)c1 (stereo unspecified)	44.5*	0.2	20.5	-3.2	2.8	33.6	40.4*
CCCCCNC(=O)C(c1ccnc2ccccc12)n1c(=O)c(-c2ccccc2)nc2ccccc21 (stereo unspecified)	-0.6	·	-5.9	4.4	-2.3	4.7	·
Cc1ccc(C)c(N2CCN(c3nc4ccccc4c(=O)n3Cc3ccccc3)CC2)c1	-0.7	-2.2	1.8	4.6	1.1	1.4	·
Cc1ccc(C(=O)NCC(=O)NCC(=O)OCC(=O)c2ccc([N+](=O)[O-])cc2)cc1	62.6*	-3.0	5.0	5.1	1.3	4.5	43.5*
O=C(CCCc1nc2ccccc2s1)Nc1nccs1	40.5*	0.5	-6.5	-3.6	-3.0	3.9	13.9
COc1ccc(-c2cn(-c3ccc(C)c(C)c3)c(=S)[nH]2)cc1OC	30.7*	5.5	5.6	0.8	3.5	14.8	18.0
O=C(O)/C(=C\c1ccco1)NC(=O)c1ccc(Br)o1	10.5	5.5	15.5	-0.3	10.3	-0.8	·
COC(=O)c1ccc(-n2c(C)cc(C(=O)CSc3ccc(NC(C)=O)cc3)c2C)cc1	49.7*	-16.1	7.7	-0.6	6.5	-0.1	29.5*
COc1ccccc1N1CCN(S(=O)(=O)c2ccc3c(c2)CCC(=O)N3)CC1	1.4	·	2.7	·	0.7	4.3	·
COC(=O)[C@]12C[C@H](CC(=O)NCCC(C)C)C(=O)N(Cc3cccc4ccccc34)C1=C[C@H](COCc1ccccc1)O[C@@H]2C	-4.2	·	-2.1	·	-5.0	4.0	·
CC(=O)NC1=NC(=O)/C(=C/c2cn(C(C)=O)nc2-c2ccccc2)S1	30.5*	-4.4	-20.8	-1.8	-8.1	6.2	26.8*
O=C1/C(=C/c2ccncc2)SC(=S)N1C1CCCCC1	-0.4	-0.1	2.5	0.4	-0.1	0.6	·
SMILES	PRMT1 FP inh	HTRA1 inh	ABHD4 inh	TCR-CD3 inh	SIAE primary	rCAG RNA binder	PRMT1 inh conf
O=C(CCCl)NC1CCCCN(Cc2ccc(OC(F)(F)F)cc2)C1=O (stereo unspecified)	-4.9	·	-3.1	·	5.0	-3.0	·
CCC1CCc2c(sc(NC(=O)c3ccco3)c2C(N)=O)C1 (stereo unspecified)	0.3	-34.2	-5.8	2.0	-10.4	11.8	·
COc1ccc(N2C(=O)CC(Sc3nc4ccccc4s3)C2=O)cc1OC (stereo unspecified)	26.2*	0.5	3.7	-0.8	-0.5	0.8	22.9*
CC(c1ccccc1)N1C(=O)c2ccc(C(=O)NCc3cccnc3)cc2C1=O (stereo unspecified)	-2.1	-2.4	4.0	1.0	0.3	-6.8	·
O=c1c2ccccc2sn1-c1ccc(S(=O)(=O)N2CCCCC2)cc1	43.1*	-1.4	-2.3	-2.0	3.6	4.4	62.7*
COc1ccc(C(c2nnnn2C(C)(C)C)N2CCN(C/C=C/c3ccccc3)CC2)cc1 (stereo unspecified)	34.9*	·	-2.2	-5.8	-5.8	-0.7	7.2
COc1ccc2ccccc2c1/C=N/N1C(=O)CSC1=S	11.4	-15.7	6.4	-4.9	-1.1	25.2	·
CC1CN(c2nc3ccccc3nc2SCC(=O)N2CCN(S(=O)(=O)c3ccccc3)CC2)CC(C)O1 (stereo unspecified)	1.9	·	-3.2	·	-4.8	9.1	·
O=C(c1ccccc1NS(=O)(=O)c1ccccc1[N+](=O)[O-])N1CCOCC1	1.1	2.4	2.3	2.1	-5.4	2.3	·
CC(=O)NC1=NC(=O)/C(=C/c2cc(C)n(-c3ccc(NC(C)=O)cc3)c2C)S1	32.1*	-1.2	-1.0	0.5	-5.8	15.2	-8.9
CN(CCc1ccccn1)C1CC(=O)N(c2ccc(Cl)cc2)C1=O (stereo unspecified)	79.5*	2.6	0.6	-1.5	-4.7	6.1	16.1
N#Cc1ccc(Oc2cccc3cccnc23)c([N+](=O)[O-])c1	26.5*	-1.3	5.3	-1.9	-0.2	-32.9	4.9
COc1cc(C)c(NC(=O)C(=S)NCCc2ccccc2)cc1C	30.7*	-6.8	1.4	5.7	-7.2	1.3	38.5*
COc1ccc(C2=NN(C(=O)COC(=O)c3ccc(S(C)(=O)=O)c([N+](=O)[O-])c3)C(c3ccco3)C2)cc1 (stereo unspecified)	40.7*	-22.4	20.3	-5.5	1.5	24.6	-0.2
CCCCNc1c(-c2cccc(-c3cc(C(C)=O)cs3)c2)nc2ccc(C)cn12	2.3	-8.8	14.6	6.7	12.0	3.9	·
O=c1c2ccccc2nc(N2CCN(c3ccccc3)CC2)n1Cc1ccccc1	74.2*	-11.7	-9.5	8.4	1.7	0.7	3.3
COc1ccc(N2C(=O)CC(Sc3nnc(-c4ccccc4)o3)C2=O)cc1 (stereo unspecified)	63.2*	-0.8	0.4	-5.9	-13.5	4.5	38.6*
Cc1ccc(SC(CC(=O)c2ccc(F)cc2)C(=O)O)cc1 (stereo unspecified)	81.9*	2.2	-3.0	1.2	7.8	1.3	79.0*
O=C(CNS(=O)(=O)c1ccccc1)OCC(=O)c1ccc([N+](=O)[O-])cc1	80.0*	-4.1	2.0	-6.0	-1.9	3.1	42.3*
